# Measured values collected from several papers.
# Lines come from different studies, so protocols differ.
# Target: Tyrosine-protein kinase TXK (TXK, Homo sapiens, UniProt P42681)
# Sequence (P42681 1-527, as in one of the studies): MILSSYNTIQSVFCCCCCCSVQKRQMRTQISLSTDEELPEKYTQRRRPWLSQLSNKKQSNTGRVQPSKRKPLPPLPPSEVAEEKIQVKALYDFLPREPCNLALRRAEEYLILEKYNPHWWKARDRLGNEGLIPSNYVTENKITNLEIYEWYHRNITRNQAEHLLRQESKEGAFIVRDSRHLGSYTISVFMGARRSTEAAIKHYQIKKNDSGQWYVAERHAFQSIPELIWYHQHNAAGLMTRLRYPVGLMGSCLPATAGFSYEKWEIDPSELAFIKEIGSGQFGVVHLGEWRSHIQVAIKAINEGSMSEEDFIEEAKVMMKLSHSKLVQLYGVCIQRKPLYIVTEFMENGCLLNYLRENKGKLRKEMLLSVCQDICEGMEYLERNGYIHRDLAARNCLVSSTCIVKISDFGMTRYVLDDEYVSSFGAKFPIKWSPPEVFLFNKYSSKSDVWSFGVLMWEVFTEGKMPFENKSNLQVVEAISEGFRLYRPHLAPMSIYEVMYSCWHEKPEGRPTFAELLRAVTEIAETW
SMILES,observed,action,method,tested at,endpoint,value
Nc1ncnc2occ(-c3ccc(NC(=O)Nc4cc(C(F)(F)F)ccc4F)cc3)c12,enzyme activity,inhibitor,,20 µM,remaining activity,14%
CCCCN(CCCC)C(=O)CN1C[C@@H](c2cc(OC)c3c(c2)OCO3)[C@H](C(=O)O)[C@H]1CC(C)(C)CCC,cell-free assay,,competition with immobilised ligand,1 µM,remaining binding,100%
O=C1NC(=O)c2cc(Nc3ccc(F)cc3)c(Nc3ccc(F)cc3)cc21,cell-free assay,,,0.5 µM,remaining signal,84.1%
Cc1ccc(C(=O)NCc2ccsc2)cc1C#Cc1cn(C(C)C)c2ncnc(N)c12,enzyme activity,inhibitor,,1 µM,activity vs control,36%
CC(C)(C)c1nc2c(s1)c1nc(N)ncc1c1ccc(NS(=O)(=O)c3c(F)cccc3F)c(F)c12,enzyme activity,inhibitor,radiometric,1 µM,remaining activity,71%
Cc1c(NC(=O)c2cc(C(N)=O)nc3cc(F)ccc23)c(C(F)(F)F)nn1Cc1ccc(C#N)cc1,binding,,competition with immobilised ligand,1 µM,remaining binding,99%
COc1cc2ncnc(Nc3ccc(Oc4ccccc4)c(C)c3C)c2cc1OC,enzyme activity,inhibitor,,1 µM,inhibition,2%
O=C(Nc1cnn(-c2csc(C(=O)NC3COC3)c2)c1)Nc1c(F)cccc1Cl,enzyme activity,inhibitor,,5 µM,remaining activity,90.8%
CCN(CC)c1ccc(C2=NNC(=O)CC2C)cc1[N+](=O)[O-] (stereo not drawn),enzyme activity,inhibitor,,10 µM,remaining activity,84%
CCOC(=O)c1cc2cc(-c3cc(C(=O)NCc4ccc(C(=O)O)cc4)nn3C)ccc2[nH]1,binding,,competition with immobilised ligand,0.1 µM,remaining binding,90%
N#CCCc1ccc2c(c1)-c1[nH]c3ccc([N+](=O)[O-])cc3c1CC(=O)N2,cell-free assay,,,0.5 µM,remaining signal,67.6%
CCS(=O)(=O)c1cc2cc(C[C@](O)(CC(C)(C)c3ccc(F)cc3C(N)=O)C(F)(F)F)[nH]c2cn1,cell-free assay,,competition with immobilised ligand,1 µM,remaining binding,90%
Oc1ccc(-c2nc(-c3ccncc3)c(-c3ccc(F)cc3)[nH]2)cc1,cell-free assay,,,0.5 µM,remaining signal,78.5%
Cc1ccc(C(=O)Nc2ccc(CN3CCN(C)CC3)c(C(F)(F)F)c2)cc1C#Cc1cnc2cccnn12,enzyme activity,inhibitor,,23.5 nM,remaining activity,25%
COc1cc2nccc(Oc3ccc(NC(=O)c4c5n(n(-c6ccc(F)cc6)c4=O)CCCC5)cc3)c2cc1OC,enzyme activity,inhibitor,,0.1 µM,inhibition,-2%
Cc1cc(NC(=O)c2cccc3cc(-c4cccc5[nH]nc(N)c45)ccc23)ccc1F,enzyme activity,inhibitor,,0.1 µM,activity vs control,123%
Cn1nc(C(=O)NCc2ccc(C(=O)O)cc2)cc1-c1ccc2[nH]ccc2c1,binding,,competition with immobilised ligand,0.1 µM,remaining binding,90%
CC(C)(O)[C@H]1CC[C@H](Nc2ccc3ncc(-c4cccc(C(F)(F)F)c4)n3n2)CC1,enzyme activity,inhibitor,,1 µM,remaining activity,62.6%
